Source: PubChem BioAssay
Shown are actives, neighbours in structure and some others; about 2% of the full set was active somewhere.
TAG inh: reduces triacylglycerol accumulation in H9c2 cells; inhibition, % at 12.5 µM; Nile Red lipid (TAG) fluorescence; cells loaded with 200 µM oleic acid; hit rate 0.66% among 230,000;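 active means pattern-corrected inhibition of lipid staining of at least 50% with the nuclear-stain viability signal not falling by more than 50%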;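 further: 0% = DMSO wells and 100% = triacsin C control wells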
NTR1 agonist: activates human neurotensin receptor 1; hit rate 0.17% among 330,000; activation, % at 20 µM; NTR1-U2OS beta-arrestin-GFP spot imaging, agonist mode; AID 493036;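 active means activation at or above 40% of the spot to cytoplasm intensity ratio, with at least 20 cells analyzed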;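 further: 0% = DMSO without peptide and 100% = 100 nM NTR1 peptide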
Hep lipid drop: modulators of hepatic lipid droplet formation | inhibition, % at 6.5 µM | hit rate 0.4% among 240,000 | AML12 mouse hepatocytes, oleate lipid droplets, BODIPY imaging | AID 1656;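 active means lipid droplet intensity inhibited by at least 50%, with more than 500 cells counted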
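System: AML12 hepatocytes (mouse). Probe or stimulus: oleic acid at 100 µM to induce lipid droplet formation. Times: overnight treatment with compound plus oleate. Detection: Image-based BODIPY and DAPI two-channel analysis. Evaluation: percent inhibition of filter-corrected integrated lipid droplet intensity per well.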
GRK2 inh: human GRK2 inhibition via aptamer displacement; hit rate 0.59% among 330,000; inhibition of aptamer binding, % at 10 µM; P25098; bead flow cytometry, FAM-aptamer displacement from GRK2; AID 488847;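 active means inhibition of aptamer binding above 40%, roughly 3 SD of noise, on plates passing a quality check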;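 further: median bead fluorescence of bound FAM aptamer so fluorescent compounds give negative values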
Beta2AR agonist: agonists of human beta-2 adrenergic receptor inducing internalization. P07550. Am2.2-beta2AR cells, FAP receptor internalization, flow cytometry. response, % (test concentration not listed). hit rate 0.43% among 340,000;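 active means response above a set limit, near 3 SD of response in nonfluorescent compounds, cut at about 42% in these data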
Target sequence (P07550 whole entry, looked up): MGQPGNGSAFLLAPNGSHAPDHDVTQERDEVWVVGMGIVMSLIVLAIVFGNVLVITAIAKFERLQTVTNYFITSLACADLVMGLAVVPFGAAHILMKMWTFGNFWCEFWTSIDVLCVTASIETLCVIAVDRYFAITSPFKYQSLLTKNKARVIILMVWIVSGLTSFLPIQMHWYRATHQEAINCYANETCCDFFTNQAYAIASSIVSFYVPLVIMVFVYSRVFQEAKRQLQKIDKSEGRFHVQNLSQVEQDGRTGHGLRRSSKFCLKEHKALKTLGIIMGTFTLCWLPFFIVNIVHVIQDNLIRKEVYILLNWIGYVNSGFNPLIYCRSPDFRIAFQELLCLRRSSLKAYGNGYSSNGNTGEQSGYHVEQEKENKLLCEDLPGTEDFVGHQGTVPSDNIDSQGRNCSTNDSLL
Arrestin-AP2 inh: blocks beta-arrestin peptide binding to AP2 adaptin; FITC-arrestin peptide / GST-AP2 beads, flow cytometry; AP2 beta2 appendage carries R879A mutation; hit rate 0.31% among 340,000; AID 504490; inhibition, % at 10 µM;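 active means inhibition above a set limit, near 3 SD of compounds lacking own fluorescence, cut at about 54% in these data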;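 further: plate controls were DMSO wells for no effect and 5 µM unlabelled arrestin peptide for full effect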
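System: GST-tagged AP2 beta2-adaptin appendage (R879A) on 4 µm glutathione beads / Reagent: FITC-arrestin peptide, 50 nM / Detection: HyperCyt-sampled flow cytometry, FL1 channel, ex 488/em 535 nm / Timing: 12 min plus 1 h, RT / Buffer or medium: PBS plus Tween 20 (0.05%) and BSA (0.1%)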
Starred values were filed as active, the others as inactive; · = no result given.

SMILES | TAG inh | NTR1 agonist | Hep lipid drop | GRK2 inh | Beta2AR agonist | Arrestin-AP2 inh
Cc1cccc(Oc2nc(-c3ccncc3)nc3ccccc23)c1 | 8 | 10 | 0 | 1 | 6 | 11
O=C(CSc1nnc(CNC(=O)c2ccc(F)cc2)o1)Nc1nccs1 | -20 | 0 | 2 | 5 | 0 | -3
N#CC(C#N)=C1C=CC=CN1/C(=C\c1ccccc1Cl)C(=O)c1ccccc1 | · | · | -33 | 3 | 105* | 16
Cc1ccc(NC(=O)CSc2nc(=O)n(CCCN3CCOCC3)c3c2CCCC3)c(C)c1 | 12 | 1 | · | 0 | 1 | 12
C=CC(=O)Nc1ccc(CN2C(=O)N(c3c(Cl)c(OC)cc(OC)c3Cl)Cc3cnc(NCCCCN(CC)CC)nc32)cc1 | 66* | 1 | · | 0 | 24 | -1
COc1ccc(-c2nn(-c3ccccc3)cc2/C=C/C(=O)OCC(=O)Nc2ccc(C#N)cc2)cc1 | · | 9 | -15 | 0 | 55* | 2
COc1ccc(C)cc1NC(=O)CSc1nc2ccccc2nc1N1CC(C)OC(C)C1 (configuration not stated) | 8 | 2 | -17 | 3 | 8 | 7
Nc1nc(-c2ccccc2)c(N=Nc2ccc(Cl)cc2)s1 | · | 1 | 93* | 2 | 10 | 21
Cc1ccc(-c2nn(-c3ccccc3)cc2C=C2C(=O)CC(C)(C)CC2=O)cc1 | · | 46* | -5 | 1 | 8 | 2
COc1ccc2[nH]cc(C(=O)CCl)c2c1 | 72* | 7 | -23 | 2 | 38 | 3
O=c1cc(O)nc(-c2ccc(Cl)cc2)s1 | 20 | 2 | 7 | 0 | -2 | 3
CCOc1ccc(CCNC(=O)CSc2nn(-c3ccc(C)c(Cl)c3)c(=S)s2)cc1OCC | · | 8 | 70* | 0 | 3 | -4
Cc1ccc(N2C(=O)C(NC(=O)c3ccccc3F)(C(F)(F)F)C3=C2CC(C)(C)CC3=O)cc1 (configuration not stated) | · | 1 | 16 | 75* | 9 | 15
C[C@]1(O)CC(=O)C=C[C@H]1Nc1ccccc1 | 2 | · | · | · | -4 | -1
CCCN1C(=O)/C(=C2\SC(N3CCCCC3)=NC2=O)c2ccccc21 | 51* | 0 | · | 1 | -16 | -2
CCN(CC(=O)NCc1ccncc1)S(=O)(=O)c1ccc(OC)cc1 | · | -2 | 2 | 0 | 1 | -19
CN(c1ccccc1)S(=O)(=O)c1ccc(NC(=O)c2nc(S(C)(=O)=O)ncc2Cl)cc1 | · | 2 | 0 | 0 | 90* | 7
C[C@H](CO)N1C[C@H](C)[C@@H](CN(C)Cc2ccc(C(=O)O)cc2)Oc2c(NS(=O)(=O)c3ccc(F)cc3)cccc2C1=O | · | 2 | · | 0 | 0 | 3
CCCCc1ncc(CN2CCC(n3nccc3NC(=O)C(OC)c3ccccc3)CC2)[nH]1 (configuration not stated) | 16 | 0 | 27 | 1 | -4 | -6
CN(c1ccc(C(=O)Nc2ccc(CC#N)cc2)cc1)S(C)(=O)=O | -2 | 0 | 1 | 2 | 2 | -18
O=C(C1=C(O)C(=O)N(CCN2CCOCC2)C1c1ccc(F)cc1)c1cc2ccccc2o1 (configuration not stated) | · | -1 | 0 | 4 | 75* | 20
O=C1C=CC(=O)N1CCNc1ncc(C(F)(F)F)cc1Cl | 11 | 29 | 3 | · | 69* | -4
C/C(=N\NS(=O)(=O)c1ccccc1)c1cccc(NC(=O)c2cccc(Cl)c2)c1 | · | 3 | -3 | 60* | 2 | -20
COc1cc2oc3ccc(C#Cc4ccccn4)cc3c(=O)c2cc1OC | 4 | 7 | · | 0 | 71* | 28
CCCS(=O)(=O)NC(=O)C1(C)CCCN(C(=O)c2ccc(OC)cc2OC)C1 (configuration not stated) | -5 | · | · | · | · | ·
SMILES | TAG inh | NTR1 agonist | Hep lipid drop | GRK2 inh | Beta2AR agonist | Arrestin-AP2 inh
CCCNC(=O)OCc1cccnc1Sc1ccc(C)cc1 | -14 | 1 | -4 | 0 | 4 | 9
NC(=O)c1c(NC(=O)C2CC=CCC2C(=O)O)sc2c1CCCCC2 (configuration not stated) | 15 | -1 | 12 | 48* | 3 | -1
COC(C[C@@H]1O[C@H]1C(=O)COCc1ccccc1)OC | -6 | 0 | · | · | 2 | 17
CC(=O)c1ccc(NC(=O)c2ccc(NC(=O)c3ccco3)cc2)cc1 | 14 | 0 | -16 | 77* | 12 | 32
Cc1ccc2oc(C(=O)N(C)Cc3ccc(C)o3)c(C)c2c1 | · | 2 | -12 | 0 | 31 | 9
C/C(=N\NC(=S)NCc1ccccc1)c1ccc2ccccc2c1 | · | 13 | -7 | 98* | -4 | 3
O=C(COC(=O)c1cccc(C(F)(F)F)c1)NC(=O)NC1CCCC1 | 8 | 1 | · | 1 | -5 | -8
CC1(C(=O)NCc2ccc3c(c2)OCO3)CCN1C(=O)CCc1ccc(Cl)cc1Cl (configuration not stated) | 3 | · | · | · | · | ·
CC(=O)c1ccc(S(=O)(=O)N2CCN(C(=O)CN3C(=O)NC4(CCCC4)C3=O)CC2)cc1 | 4 | 1 | · | 1 | -4 | -5
CC(=O)Nc1ccc(OC(=O)c2cc3cc(Br)cc(Br)c3oc2=O)cc1 | · | · | -1 | 95* | · | ·
O=C(O)CCCNC(=O)c1ccc(NC(=O)Cc2ccc(Cl)cc2)cc1 | -11 | 1 | -2 | 3 | 2 | -6
O=C(Cc1cccc(NC(=O)C2CCN(C(=O)C3CC3)CC2)c1)Nc1cccc(C(=O)N2CCCCC2)c1 | 26 | · | · | · | -3 | 15
O=C(CN1C(=O)/C(=C/c2ccco2)SC1=S)NC1CCS(=O)(=O)C1 (configuration not stated) | · | -1 | 9 | 45* | -7 | 6
Cc1cc(NNC(=O)c2cccc(C(F)(F)F)c2)nc2c1c(C)nn2C | -26 | 1 | -24 | 2 | 0 | -6
CC(C)c1nc2c(s1)CCc1onc(-c3cccc([N+](=O)[O-])c3)c1-2 | -1 | 2 | · | · | -1 | -8
Cc1ccc(CN2CCN(Cc3cnc(C)s3)CC2CCO)o1 (configuration not stated) | -13 | 1 | -1 | 0 | 4 | -5
CCN(/N=C/C=C/c1ccccc1)c1cc(=O)n(C)c(=O)[nH]1 | -1 | 3 | -1 | 0 | -2 | -13
COc1ccccc1N1C(=N)S/C(=C\c2ccc(-c3ccccc3C(=O)O)o2)C1=O | · | -1 | 2 | 44* | 7 | 13
COC(=O)[C@@]1(C)[C@H]2C(=O)N(Cc3ccccc3)C(=O)[C@H]2[C@H]2CN=C(SCC(=O)c3ccccc3)N21 | 5 | 0 | · | 2 | -2 | 9
N#Cc1ccccc1Cn1cc(/C=C/[N+](=O)[O-])c2ccccc21 | · | 28 | -44 | 0 | 95* | 12
